Calls of active or inactive are those of the source. The calls are words filed in the database; no cut-off is given here.

Data set [1] has as its system Trypanosoma brucei rhodesiense. As to the kind of experiment: Antitrypanosomal activity against Trypanosoma brucei rhodesiense STIB900 after 72 hrs by Alamar blue assay. The format is functional. Conditions: STIB900, 72 h. A digest of the protocol:
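T. b. rhodesiense STIB 900 bloodstream forms (1 x 10³ per well) incubated with 3-fold serial drug dilutions from DMSO stocks (20 mM) diluted in medium, 37°C, 5% CO2, 72 h, in triplicate. Drug-free controls and medium-only blanks were included. Alamar Blue was then added for 2-4 h and fluorescence read at ex 530/em 580 nm. IC50 is the mean of two independent experiments.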
Background: Alamar Blue is a resazurin reagent that responds to reducing activity.

A short description of data set [2]: Selectivity index, ratio of IC50 for human KB cells to IC50 for Trypanosoma brucei rhodesiense STIB900. Format: toxicity. Conditions: read-out: Ratio IC50. A digest of the protocol: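 SI is calculated as the KB-cell IC50 divided by the T. b. rhodesiense STIB900 IC50.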
Another data set deals with KB. The data set is described as follows: Cytotoxicity against human KB cells after 72 hrs by Alamar blue assay. The format is cell-based. The gist of the method:
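Human nasopharyngeal carcinoma KB cells were grown in RPMI 1640 with 10% heat-inactivated foetal calf serum at 37°C and 5% CO2. Monolayers were exposed to compounds for 72 h. Alamar Blue was then added for 2-4 h and fluorescence read at 530/580 nm. IC50 was derived by sigmoidal regression from the mean of two independent triplicate experiments.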

For data set [3], the system named is Leishmania donovani. As to the kind of experiment: Antileishmanial activity against Leishmania donovani HU3 amastigote forms infected in CD-1 mouse macrophages at 30 uM after 2 to 3 days by Giemsa staining based microscopic method relative to control. The format is functional.
For data set [4], the system named is Leishmania donovani. As to the kind of experiment: Antileishmanial activity against Leishmania donovani HU3 amastigote forms infected in CD-1 mouse macrophages at 10 uM after 2 to 3 days by Giemsa staining based microscopic method relative to control. Format: functional.

For orientation: IC50 means the concentration that gives 50% inhibition. For orientation: inhibition means the change of the read-out against control, counted positive when it falls. Consider `O=C(/C=C/c1ccccc1)c1cccc(Br)c1`, for which the figures for the IC50 (in data set [1]; with KB) were 0.96 µM and 18.4 µM, respectively. Further, the selectivity ratio in data set [2] worked out at 19. The same compound returned an inhibition at 30 µM in the data set on Leishmania donovani [3] of 13.8%. Besides, the result with Leishmania donovani [4] was inactive.

In the case of `O=C(/C=C/c1cccnc1)c1ccc2c(c1)OCO2`, the values for the IC50 (in data set [1]; in the data set with KB) were 4.83 µM and 59.4 µM, respectively. Besides, in data set [2], the selectivity ratio was found to be 12. For the same compound, the result with Leishmania donovani [4] was inactive.

On to `O=C(/C=C/c1cccnc1)c1cccc(Br)c1`, for which the IC50 in data set [1] is 0.29 µM; with KB, 13.5 µM. The selectivity ratio in data set [2] amounted to 47. The compound further registered an inhibition at 30 µM with Leishmania donovani [3] of 39.7%. Besides, the result in the data set with Leishmania donovani [4] was inactive.

Take `O=C(/C=C/c1cccnc1)c1ccccc1`: the results for the IC50 (in data set [1]; in the data set on KB) were 0.72 µM and 7.7 µM, respectively. Moreover, the selectivity ratio in data set [2] came out at 11. Further, the outcome in the data set on Leishmania donovani [4] was inactive.

As for `COc1cccc(C(=O)/C=C/c2cccnc2)c1`, the IC50 in data set [1] worked out at 0.41 µM; with KB, 2.3 µM. In data set [2], the selectivity ratio worked out at 6. For the same compound, the result with Leishmania donovani [4] was inactive.

Turning to `O=C(/C=C/c1ccncc1)c1cccc(Br)c1`, the IC50 in data set [1] is 0.65 µM; in the data set on KB it was 23.7 µM. The selectivity ratio in data set [2] turned out to be 36. Also, the result in the data set with Leishmania donovani [4] was inactive.

For the compound `COc1ccccc1C(=O)/C=C/c1cccnc1`, the IC50 in data set [1] came to 1.14 µM; with KB, 22.7 µM. Further, the selectivity ratio in data set [2] was 20. Moreover, the outcome with Leishmania donovani [4] was inactive.

Turning to `COc1cc([C@@H]2c3cc4c(cc3[C@H](O)[C@H]3COC(=O)[C@H]23)OCO4)cc(OC)c1OC` [PODOFILOX], in the data set on KB, the IC50 amounted to 0.058 µM.

In the case of `COc1ccc(C(=O)/C=C/c2cccnc2)cc1OC`, the IC50 turned out to be 0.98 µM in data set [1] and 22.8 µM in the data set on KB. Besides, the selectivity ratio in data set [2] was determined as 24. In addition, the result in the data set on Leishmania donovani [4] was inactive.

`COc1ccc(C(=O)/C=C/c2cccnc2)cc1`: the figures for the 50% inhibitory concentration (IC50) (in data set [1]; in the data set on KB) were 0.94 µM and 21.7 µM, respectively. Moreover, in data set [2], the selectivity ratio was found to be 23. For the same compound, the result in the data set with Leishmania donovani [4] was inactive.

With `O=C(CC(CC(=O)c1cccc(Br)c1)c1cccnc1)c1cccc(Br)c1`, the IC50 was 12.2 µM in data set [1] and 181 µM in the data set on KB. In addition, the selectivity ratio in data set [2] turned out to be 15. The result in the data set on Leishmania donovani [4] was inactive.

Turning to `O=C(/C=C/c1ccccn1)c1cccc(Br)c1`, the concentration for half-maximal inhibition (IC50) in data set [1] was determined as 0.4 µM; with KB, 14.7 µM. For the same compound, the selectivity ratio in data set [2] worked out at 37. Besides, the outcome in the data set on Leishmania donovani [4] was inactive.

In the case of `O=C(/C=C/c1cccnc1)c1ccccc1Br`, the IC50 in data set [1] is 37.8 µM; with KB, greater than 300 µM. In addition, in data set [2], the selectivity ratio is greater than 8. The outcome with Leishmania donovani [4] was inactive.

With `O=C(/C=C/c1cccnc1)c1ccc(Br)cc1`, the IC50 in data set [1] was 0.34 µM; with KB, 7.9 µM. Moreover, in data set [2], the selectivity ratio was determined as 23. For the same compound, in the data set with Leishmania donovani [3], testing at 30 µM gave an inhibition of 11.6%. Moreover, the outcome in the data set with Leishmania donovani [4] was inactive.

Consider `O=C(/C=C/c1cccnc1)c1cccc(Cl)c1`, for which the IC50 worked out at 0.62 µM in data set [1] and 12.7 µM in the data set with KB. In addition, the selectivity ratio in data set [2] was 21. Moreover, in the data set with Leishmania donovani [3], 30 µM produced 2.7% inhibition. For the same compound, the result in the data set on Leishmania donovani [4] was inactive.

With `O=C(/C=C/c1cccnc1)c1ccc(F)c(F)c1`, the IC50 in data set [1] came out at 0.72 µM; in the data set with KB, 20.7 µM. Moreover, in data set [2], the selectivity ratio amounted to 29. Further, the result in the data set with Leishmania donovani [4] was inactive.

For `O=C(/C=C/c1cccnc1)c1cccnc1`, the IC50 in data set [1] was determined as 1.02 µM; in the data set on KB, 17 µM. In data set [2], the selectivity ratio turned out to be 17. Also, the outcome in the data set with Leishmania donovani [4] was inactive.

As for `O=C(/C=C/c1cccc(Br)c1)c1cccnc1`, the results for the IC50 (in data set [1]; in the data set with KB) were 0.69 µM and 43.7 µM, respectively. The selectivity ratio in data set [2] turned out to be 63. Besides, the outcome in the data set on Leishmania donovani [4] was inactive.

In the case of `O=C(/C=C/c1cccnc1)c1cccc(O)c1`, the figures for the IC50 (in data set [1]; in the data set on KB) were 1.15 µM and 21.7 µM, respectively. In addition, the selectivity ratio in data set [2] turned out to be 19. Moreover, the outcome in the data set with Leishmania donovani [4] was inactive.

The values above are taken from ChEMBL document CHEMBL4004846, “Synthesis and antitrypanosomal activities of novel pyridylchalcones” (Eur J Med Chem, 2017).
